Experimental data published in ChEMBL document CHEMBL1139268, “Camphor sulfonamide derivatives as novel, potent and selective CXCR3 antagonists” (Bioorg Med Chem Lett, 2009).
Values after ≈ are worked out from the molar mass of the structure shown.

Tests used:
[1] = target: T1, C-X-C chemokine receptor type 3 (Homo sapiens, UniProt P49682); test: Antagonist activity at human recombinant CXCR3 receptor expressed in CHO-K1 cells assessed as human IP10-induced calcium flux by FLIPR assay; type: functional, cell-based
T1 sequence (P49682 whole entry): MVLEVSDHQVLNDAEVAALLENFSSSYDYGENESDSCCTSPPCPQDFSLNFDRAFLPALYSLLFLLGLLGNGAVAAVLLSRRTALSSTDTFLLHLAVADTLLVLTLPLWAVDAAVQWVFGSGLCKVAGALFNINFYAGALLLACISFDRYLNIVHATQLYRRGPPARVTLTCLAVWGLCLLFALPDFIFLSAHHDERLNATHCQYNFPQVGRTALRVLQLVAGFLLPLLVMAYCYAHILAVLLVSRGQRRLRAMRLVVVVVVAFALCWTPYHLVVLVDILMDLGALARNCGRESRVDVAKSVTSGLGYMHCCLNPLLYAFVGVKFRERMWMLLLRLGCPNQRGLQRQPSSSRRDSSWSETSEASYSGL

[2] = target: T2, C-X-C chemokine receptor type 3 (Mus musculus, UniProt O88410); test: Antagonist activity at mouse recombinant CXCR3 expressed in human U2OS cells; type: functional, cell-based
T2 sequence (O88410 whole entry): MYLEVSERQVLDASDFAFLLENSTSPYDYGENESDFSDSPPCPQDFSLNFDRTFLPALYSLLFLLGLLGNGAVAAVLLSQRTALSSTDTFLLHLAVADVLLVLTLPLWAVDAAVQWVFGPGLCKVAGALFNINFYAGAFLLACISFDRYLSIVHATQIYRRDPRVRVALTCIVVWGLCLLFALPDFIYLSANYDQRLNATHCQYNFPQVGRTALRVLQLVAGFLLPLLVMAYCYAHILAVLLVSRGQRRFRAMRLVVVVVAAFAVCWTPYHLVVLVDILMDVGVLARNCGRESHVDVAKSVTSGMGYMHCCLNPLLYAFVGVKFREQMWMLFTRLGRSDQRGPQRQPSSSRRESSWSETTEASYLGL
Summary of the method: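 Human U2OS cells were transiently transduced with a mixture of recombinant BacMam viruses, one expressing murine CXCR3 and one expressing chimeric G-protein Gqi5.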

[3] = target: T1, C-X-C chemokine receptor type 3; test: Antagonist activity at human recombinant CXCR3 receptor assessed as human IP10-induced calcium mobilization by FLIPR assay; type: functional; conditions: read-out: pA2 (converted)
[4] = Permeability across artificial membrane; type: ADME; conditions: PAMPA; read-out: permeability
[5] = Aqueous solubility of the compound; type: physicochemical; conditions: buffer

Structure (SMILES) | IC50 [1] [nM] | other results
CC1(C)[C@@H]2CC[C@@]1(CS(=O)(=O)N1CCN(c3ccc(C(F)(F)F)cn3)CC1)C(F)C2 (some centres undefined) | 794 | –
CC1(C)[C@@H]2CC[C@@]1(CS(=O)(=O)N1CCN(c3nc(Cl)c(C(F)(F)F)cc3Cl)CC1)C(=O)C2 | 316 | –
CC1(C)[C@@H]2CC[C@@]1(CS(=O)(=O)N1CCN(c3ncccc3C(F)(F)F)CC1)C(=O)C2 | > 31600 | –
CC1(C)[C@@H]2CC[C@@]1(CS(=O)(=O)N1CCN(c3ccc(C(F)(F)F)cn3)C(CO)C1)C(=O)C2 (some centres undefined) | 398 | –
CC1(C)[C@@H]2CC[C@@]1(CS(=O)(=O)N1CCN(c3ncc(C(F)(F)F)cc3[N+](=O)[O-])CC1)C(=O)C2 | 3160 | –
CCC1CN(S(=O)(=O)C[C@]23CC[C@H](CC2=O)C3(C)C)CCN1c1ccc(C(F)(F)F)cn1 (some centres undefined) | 631 | –
CC(=O)NC1C[C@H]2CC[C@]1(CS(=O)(=O)N1CCN(c3ccc(C(F)(F)F)cn3)CC1)C2(C)C (some centres undefined) | 2000 | –
C[C@@H]1CN(c2ccc(C(F)(F)F)cn2)[C@@H](C)CN1S(=O)(=O)C[C@]12CC[C@H](CC1=O)C2(C)C | 6310 | –
CC1(C)[C@@H]2CC[C@@]1(CS(=O)(=O)N1CCN(c3ccc(C(F)(F)F)cn3)CC1)C1(C2)OCCO1 | 200 | –
C[C@H]1CN(S(=O)(=O)C[C@]23CC[C@H](CC2O)C3(C)C)CCN1c1ccc(C(F)(F)F)cn1 (some centres undefined) | 158 | IC50 [2]: 631 nM
CC1(C)[C@@H]2CC[C@@]1(CS(=O)(=O)N1CCN(c3cc(C(F)(F)F)ccn3)CC1)C(=O)C2 | 25100 | –
CC1(C)[C@@H]2CC[C@@]1(CS(=O)(=O)N1CCN(c3ncc(Br)cn3)CC1)C(=O)C2 | 631 | –
CC1(C)[C@@H]2CC[C@@]1(CS(=O)(=O)N1CCN(c3ccccn3)CC1)C(=O)C2 | > 31600 | –
C[C@H]1CN(S(=O)(=O)C[C@]23CC[C@H](CC2=O)C3(C)C)CCN1c1ccc(C(F)(F)F)cn1 | 158 | IC50 [2]: 2510 nM
CC1(C)[C@@H]2CC[C@@]1(CS(=O)(=O)N1CCN(c3cccc(C(F)(F)F)n3)CC1)C(=O)C2 | 25100 | –
CC1(C)[C@@H]2CC[C@@]1(CS(=O)(=O)N1C[C@@H]3C[C@H]1CN3c1ccc(C(F)(F)F)cn1)C(=O)C2 | > 31600 | –
Cc1ccc(N2CCN(S(=O)(=O)C[C@]34CC[C@H](CC3=O)C4(C)C)CC2)nc1 | > 31600 | –
CC1(C)[C@@H]2CC[C@@]1(CS(=O)(=O)NC1CCN(c3ccc(C(F)(F)F)cn3)CC1)C(=O)C2 | 15800 | –
CC1CN(c2ccc(C(F)(F)F)cn2)CCN1S(=O)(=O)C[C@]12CC[C@H](CC1=O)C2(C)C (some centres undefined) | 631 | –
C[C@H]1CN(S(=O)(=O)C[C@]23CC[C@H](CC24OCCO4)C3(C)C)CCN1c1ncc(C(F)(F)F)cc1F | 39.8 | IC50 [2]: 1580 nM
C[C@H]1CN(S(=O)(=O)C[C@]23CC[C@H](C[C@H]2O)C3(C)C)CCN1c1ncc(C(F)(F)F)cc1F | 63.1 | IC50 [2]: 1580 nM
CC1(C)[C@@H]2CC[C@@]1(CS(=O)(=O)N1CCN(c3ncc(C(F)(F)F)cc3Cl)CC1)C(=O)C2 | 398 | –
C[C@H]1CN(S(=O)(=O)C[C@]23CC[C@H](CC2O)C3(C)C)CCN1c1ncc(C(F)(F)F)cc1F (some centres undefined) | 50.1 | IC50 [2]: 158 nM
CC1(C)[C@@H]2CC[C@@]1(CS(=O)(=O)N1CCN(c3cc4ccccc4cn3)CC1)C(=O)C2 | 15800 | –
CCNC(=O)NC1C[C@H]2CC[C@]1(CS(=O)(=O)N1CCN(c3ccc(C(F)(F)F)cn3)CC1)C2(C)C (some centres undefined) | 794 | –
CC1CN(S(=O)(=O)C[C@]23CC[C@H](CC2=O)C3(C)C)CCN1c1ccc(C(F)(F)F)cn1 (some centres undefined) | 316 | –
CC1(C)[C@@H]2CC[C@@]1(CS(=O)(=O)N1CCN(c3ccc(C(F)(F)F)cn3)CC1)C(O)C2 (some centres undefined) | 158 | –
CC1(C)[C@@H]2CC[C@@]1(CS(=O)(=O)N1CCN(c3ncc(C(F)(F)F)cc3F)CC1)C(=O)C2 | 158 | IC50 [2]: 794 nM

Structure (SMILES) | IC50 [1] [nM] | other results
CC1(C)[C@@H]2CC[C@@]1(CS(=O)(=O)N1CCN(c3ccc(C(F)(F)F)cn3)CC1)C(NS(C)(=O)=O)C2 (some centres undefined) | 631 | –
CC(C)C1CN(S(=O)(=O)C[C@]23CC[C@H](CC2=O)C3(C)C)CCN1c1ccc(C(F)(F)F)cn1 (some centres undefined) | > 31600 | –
CC1(C)[C@@H]2CC[C@@]1(CS(=O)(=O)N1CCCN(c3ccc(C(F)(F)F)cn3)CC1)C(=O)C2 | 6310 | –
C[C@H]1CN(S(=O)(=O)C[C@]23CC[C@H](CC2=O)C3(C)C)CCN1c1ncc(C(F)(F)F)cn1 | 126 | IC50 [2]: 1000 nM
CC1(C)[C@@H]2CC[C@@]1(CS(=O)(=O)N1CCN(c3ccc(Br)cn3)CC1)C(=O)C2 | 1580 | –
CC1(C)[C@@H]2CC[C@@]1(CS(=O)(=O)N1CCC(Nc3ccc(C(F)(F)F)cn3)CC1)C(=O)C2 | 31600 | –
CC1(C)[C@@H]2CC[C@@]1(CS(=O)(=O)N1CCN(c3ccc(C(F)(F)F)cc3F)CC1)C(=O)C2 | 2000 | –
CC1(C)[C@@H]2CC[C@@]1(CS(=O)(=O)N1CCN(c3ccc(C(F)(F)F)c(Cl)n3)CC1)C(=O)C2 | 251 | –
CC1(C)[C@@H]2CC[C@@]1(CS(=O)(=O)N1CCN(c3ccc(C(F)(F)F)cn3)C(c3ccccc3)C1)C(=O)C2 (some centres undefined) | > 31600 | –
CC1(C)[C@@H]2CC[C@@]1(CS(=O)(=O)N1CCN(c3ccc([N+](=O)[O-])cn3)CC1)C(=O)C2 | > 31600 | –
CC1(C)[C@@H]2CC[C@@]1(CS(=O)(=O)N1CCN(c3ccc(C(F)(F)F)cn3)CC1)C(=O)C2 | 251 | Kb [3]: 126 nM; IC50 [2]: 1260 nM
CN(CCN(C)S(=O)(=O)C[C@]12CC[C@H](CC1=O)C2(C)C)c1ccc(C(F)(F)F)cn1 | > 31600 | –
CC1(C)[C@@H]2CC[C@@]1(CS(=O)(=O)N1CCN(c3ccc(C(F)(F)F)nn3)CC1)C(=O)C2 | 5010 | –
CC1(C)[C@@H]2CC[C@@]1(CS(=O)(=O)N1CCN(c3ncc(C(F)(F)F)cc3F)[C@H](CO)C1)C(=O)C2 | 316 | IC50 [2]: 6310 nM; Papp [4]: 56 ×10⁻⁶ cm/s; solubility [5]: 40 µg/mL (≈ 81 µM)
C[C@@H]1CN(S(=O)(=O)C[C@]23CC[C@H](CC2=O)C3(C)C)CCN1c1ccc(C(F)(F)F)cn1 | 501 | –
CC1(O)C[C@H]2CC[C@]1(CS(=O)(=O)N1CCN(c3ccc(C(F)(F)F)cn3)CC1)C2(C)C (some centres undefined) | 200 | –
CC1(C)[C@@H]2CC[C@@]1(CS(=O)(=O)N1CCN(c3ncc(C(F)(F)F)cn3)CC1)C(=O)C2 | 316 | –
C[C@H]1CN(S(=O)(=O)C[C@]23CC[C@H](C[C@H]2O)C3(C)C)CCN1c1ccc(C(F)(F)F)cn1 | 316 | IC50 [2]: 631 nM
C[C@@H]1CN(S(=O)(=O)C[C@]23CC[C@H](CC2=O)C3(C)C)CCN1c1ncc(C(F)(F)F)cc1F | 501 | –
CC1(C)[C@@H]2CC[C@@]1(CS(=O)(=O)N1CCN(c3nc4ccccc4s3)CC1)C(=O)C2 | > 12600 | –
C[C@H]1CN(S(=O)(=O)C[C@]23CC[C@H](C[C@@H]2O)C3(C)C)CCN1c1ccc(C(F)(F)F)cn1 | 31.6 | IC50 [2]: 200 nM
CCNC1C[C@H]2CC[C@]1(CS(=O)(=O)N1CCN(c3ccc(C(F)(F)F)cn3)CC1)C2(C)C (some centres undefined) | 7940 | –
CC(=O)c1ccc(N2CCN(S(=O)(=O)C[C@]34CC[C@H](CC3=O)C4(C)C)CC2)nc1 | > 31600 | –
CC1(C)[C@@H]2CC[C@@]1(CS(=O)(=O)N1CCN(c3ccc(C(F)(F)F)cn3)CC1)C(N)C2 (some centres undefined) | 794 | –
CC1(C)[C@@H]2CC[C@@]1(CS(=O)(=O)N1CCN(c3ccc(C#N)cn3)CC1)C(=O)C2 | > 31600 | –
CC1(C)[C@@H]2CC[C@@]1(CS(=O)(=O)N1CCN(c3ccc(C(F)(F)F)cc3)CC1)C(=O)C2 | > 31600 | –
CC1(C)[C@@H]2CC[C@]1(CS(=O)(=O)N1CCN(c3ccc(C(F)(F)F)cn3)CC1)C(=O)C2 | 1580 | –
